Results reported in the RNAGym collection of RNA variant scans (doi:10.1126/science.aae0568).
This sample holds only a part of the variants without activity.

B1: tRNA (parent)
chain: GUUCCGUUGGCGUAAUGGUAACGCGUCUCCCUCCUAAGGAGAAGACUGCGGGUUCGAGUCCCGUACGGAACG

Variants of: B1
Test: yeast fitness relative to wild type (ratio to wild type); higher = fitter; tRNA-Arg(CCU), competitive growth, 37 C, YPD
Method in brief: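 Genotype frequency changes were the basis for Darwinian fitness relative to wild type. The frequencies came from 100-nucleotide paired-end sequencing of gene amplicons from the start population and each end population of pooled yeast strains with tRNA-Arg(CCU) gene variants at the native locus. Competition ran in YPD at 37°C for 24 hours in six replicates, genotypes needed ≥ 100 starting reads, and estimates < 0.5 were set to 0.5.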

Variant	yeast fitness
GUUCCGUUGGCGUAAUGGUAACGCGUCUUCCUCCUAAGGAGAAGACUGCGGGUUCGAGGCCCGUACGGAACG [C29U U59G]	0.83
GUUCCGUUGGCGUAAUGGUAACGCGUCUUCCUCCUAAGGAGAAGACUGCGGGUUCGAGUCCCGGACGGAACG [C29U U64G]	0.748
GUUCCGUUGGCGUAAUGGUAACGCGUCUUCCUCCUAAGGAGAAGACUGCGGGUUCGAGUCCCGAACGGAACG [C29U U64A]	0.677
GUUCCGUUGGCGUAAUGGUAACGCGUCUCAUUCCUAAGGAGAAGACUGCGGGUUCGAGCCCCGUACGGAACG [C30A C31U U59C]	0.983
GUUCCGUUGGCGUAAUGGUAACGCGUCUCACUCCUAAGGAGAAGACUGAGGGUUCGAGUCCCGUACGGAACG [C30A C49A]	0.699
GUUCCGUUGGCGUAAUGGUAACGCGUCUCACUCCUAAGGAGCAGACUGCGGGUUCGAGUCCCGUACGGAACG [C30A A42C]	0.789
GUUCCGUUGGCGUAAUGGUAACGCGUCUCACUCCUAAGGAGUAGACUGCGGGUUCGAGUCCCGUACGGAACG [C30A A42U]	0.753
GUUCCGUUGGCGUAAUGGUAACGCGUCUUCCUCCUAAGGAGAACACUGCGGGUACGAGUCCCGUACGGAACG [C29U G44C U54A]	0.55
GUUCCGUUGGCGUAAUGGUAACGCGUCUUCCUCCUAAGUAGAAGACUGGGGGUUCGAGUCCCGUACGGAACG [C29U G39U C49G]	≤ 0.5
GUUCCGUUGGCGUAAUGGUAACGCGUCUCACUCCUAAGGCGAGGACUGGGGGUUCGAGUCCCCUACGGAACG [C30A A40C A43G C49G G63C]	≤ 0.5
GUUCCGUUGGCGUAAUGGUAACGCGUCUCACUCCUAAGGAGAGGACUGCCGGUUCGAGUCCCGUACGGAACG [C30A A43G G50C]	0.767
GUUCCGUUGGCGUAAUGGUAACGCGUCUCACUCCUAACGAGAAGACUGCGGGUUCGAGUCCCGUACGGAACG [C30A G38C]	0.851
GUUCCGUUGGCGUAAUGGUAACGCGUCUCACUCCUAAGGAGAAGACUGCGGGUUCGAGUCCCGUAUGGAACG [C30A C66U]	0.847
GUUCCGUUGGCGUAAUGGUAACGCGUCUUCCUCCUAAGGAGAAGACUGCGGGUUCGAGUCCCGUACUGAACG [C29U G67U]	0.91
GUUCCGUUGGCGUAAUGGUAACGCGUCUCACUCCUACGGAGAAGACUGCGGGUUCGAGUACCGUACGGAACG [C30A A37C C60A]	≤ 0.5
GUUCCGUUGGCGUAAUGGUAACGCGUCUCACUCCUAAGGAGAAGACUGCGGGUUAGAGUCCAGUACGGAACG [C30A C55A C62A]	≤ 0.5
GUUCCGUUGGCGUAAUGGUAACGCGUCUUCCUCCUAAGGACAAGACUGAGGGUUCGAGUCCCGUACGGAACG [C29U G41C C49A]	0.62
GUUCCGUUGGCGUAAUGGUAACGCGUCUCACUCCUAAGGAGAAGACUGCGGGUUCAAGUCCCGUAGGGAACG [C30A G56A C66G]	≤ 0.5
GUUCCGUUGGCGUAAUGGUAACGCGUCUCAUUCCUAAGGAGAAGACUGCGGGUUCGAGUCCCGUACGGAACG [C30A C31U]	1

Variant	yeast fitness
GUUCCGUUGGCGUAAUGGUAACGCGUCUCACUCCCAAGGAGAAGACUGCGGGUUCGAGUCCCGUACGGAACG [C30A U35C]	0.93
GUUCCGUUGGCGUAAUGGUAACGCGUCUCACUCCUAAGAAGAAGACUGCGGGUUCGAGUCCCGUACGGAACG [C30A G39A]	0.833
GUUCCGUUGGCGUAAUGGUAACGCGUCUCACUCCUAAGUAGAAGACUGCGGGUUCGAGUCCCGUACGGAACG [C30A G39U]	0.772
GUUCCGUUGGCGUAAUGGUAACGCGUCUUCCUCCUAACGAGAAGACUGUGGGUUCGAGUCCCGUACGAAACG [C29U G38C C49U G68A]	≤ 0.5
GUUCCGUUGGCGUAAUGGUAACGCGUCUUCCUCCUAAGGAGAAGACUGCGGGAUCGAGUCUCGCACGGAACG [C29U U53A C61U U64C]	≤ 0.5
GUUCCGUUGGCGUAAUGGUAACGCGUCUUCCCCCUAAGGAGAAGACUGCGGGUUCGAGUCCUGUACGGAUCG [C29U U32C C62U A70U]	≤ 0.5
GUUCCGUUGGCGUAAUGGUAACGCGUCUCACUCCUAAGGAGAAGAGUGCGGAUUCAAGUCCCGUACGGAACG [C30A C46G G52A G56A]	0.608
GUUCCGUUGGCGUAAUGGUAACGCGUCUCACUCCUAAGGAGAAGACUGCCGGUUCGAGUCCCGUACGGAACG [C30A G50C]	0.594
GUUCCGUUGGCGUAAUGGUAACGCGUCUCACUCCUAAGGAGAAGACUGCUGGUUCGAGUCCCGUACGGAACG [C30A G50U]	0.816
GUUCCGUUGGCGUAAUGGUAACGCGUCUUCCUCCUAAGGAUAAGACUGCGGGUUCGAGUCCCGUACGGAACG [C29U G41U]	0.769
GUUCCGUUGGCGUAAUGGUAACGCGUCUCACUCCUAAGGAGAAGACUGCGGGUUCGAGUCUCGUACGGAACG [C30A C61U]	0.767
GUUCCGUUGGCGUAAUGGUAACGCGUCUCACUCCUAAGGAGAAGACUGCGGGUUCGAGUCCCGUACGGACCG [C30A A70C]	1.01
GUUCCGUUGGCGUAAUGGUAACGCGUCUCACUCCUAGGGAGAAGAUUGCGGGUUCGCGUCCCGUACGGAACG [C30A A37G C46U A57C]	≤ 0.5
GUUCCGUUGGCGUAAUGGUAACGCGUCUCACUCCUAAGGAGUAGACUGUGGGUUCGAGCCCCGUACGGCACG [C30A A42U C49U U59C A69C]	0.557
GUUCCGUUGGCGUAAUGGUAACGCGUCUUCCUCCUAAGGAGAAGACUGCGCGUUCGAGUCCCGUACGGAACG [C29U G51C]	0.57
GUUCCGUUGGCGUAAUGGUAACGCGUCUUCCUCCUAAGCAGAAGACUGCGGGUUCGAGUCCCGUACGGAACG [C29U G39C]	0.65
GUUCCGUUGGCGUAAUGGUAACGCGUCUUCCUCCUAAGUAGAAGACUGCGGGUUCGAGUCCCGUACGGAACG [C29U G39U]	1.07
GUUCCGUUGGCGUAAUGGUAACGCGUCUCACUCCUAAGGAGCAGACUGCGGGUUCGAGUCCCGUACGGGACG [C30A A42C A69G]	≤ 0.5
